# Measured values published in ChEMBL document CHEMBL4190282, “The Conjugated Double Bond of Coniferyl Aldehyde Is Essential for Heat Shock Factor 1 Mediated Cytotoprotection” (J Nat Prod, 2017).
# Active and inactive are the calls of the source. The calls are words filed in the database; no cut-off is given here.
# Experiments:
# L132 [1] = experiment: Cytoprotective activity against paclitaxel-induced cell death in human L-132 cells at 3 uM pretreated for 1 hr followed by paclitaxel addition measured after 24 hrs by FACS analysis; type: functional, cell-based
# Summary of the method: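 L132 cells in RPMI with 10% FBS. 1 h pretreatment at 3 μM, then 0.5 μM paclitaxel or 20 μM cisplatin for 24 h, or 10 Gy γ-rays for 48 h. Cells trypsinized, washed, stained with propidium iodide and analysed by flow cytometry. Means ± SD of ≥3 independent experiments, fold-change vs negative control.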
# [2] = molecular target: T1, Heat shock factor protein 1 (Homo sapiens) (UniProt Q00613); experiment: Activation of HSF1 in human NCI-H460 cells expressing pGL4-hsp25 construct assessed as upregulation of hsp25 promoter activity at 10 to 30 uM after 12 hrs by luciferase reporter gene assay; type: cell-based
# T1 sequence (whole entry): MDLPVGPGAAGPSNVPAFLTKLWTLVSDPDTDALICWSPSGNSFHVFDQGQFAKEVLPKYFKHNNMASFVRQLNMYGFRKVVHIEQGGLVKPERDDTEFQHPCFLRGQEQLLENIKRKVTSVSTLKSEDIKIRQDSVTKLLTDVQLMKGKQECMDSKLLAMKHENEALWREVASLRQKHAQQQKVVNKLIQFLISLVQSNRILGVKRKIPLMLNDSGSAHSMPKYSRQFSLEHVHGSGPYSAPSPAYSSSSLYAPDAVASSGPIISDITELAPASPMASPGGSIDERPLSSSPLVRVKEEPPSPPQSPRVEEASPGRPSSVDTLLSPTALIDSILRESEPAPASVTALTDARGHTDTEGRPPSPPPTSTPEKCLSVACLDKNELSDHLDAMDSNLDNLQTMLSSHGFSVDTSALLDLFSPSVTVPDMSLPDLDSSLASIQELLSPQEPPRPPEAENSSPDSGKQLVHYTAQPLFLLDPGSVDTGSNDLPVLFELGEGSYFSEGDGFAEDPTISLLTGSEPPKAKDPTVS
# Summary of the method: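 NCI-H460 cells stably carrying hsp25 or hsp70 promoter–luciferase reporters, seeded, treated after 24 h at 10 or 30 μM and harvested 12 h later. Lysate luciferase normalized to β-galactosidase; mean of three independent experiments, fold-change vs negative control.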
# Mus musculus [3] = experiment: Protection against IR-induced mortality in ICR mouse assessed as increase in mean survival days at 5 to 10 mg/kg, ip administered once before and three times after 7 Gy irradiation measured daily for 30 days; type: functional, organism-based
# Summary of the method: (§1)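 Female ICR mice (5–6 weeks, 25–30 g) given 7 Gy whole-body IR; dosed ip at 5 or 10 mg/kg once before and three times after IR, DMSO stock diluted in modified PBS. Survival days and radiation sickness signs checked twice daily; 10 mice per group.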
# [4] = molecular target: T1, Heat shock factor protein 1 (Homo sapiens); experiment: Activation of HSF1 in human L132 cells assessed as increase in HSP25 protein levels at 3 uM after 12 hrs by immunoblotting analysis; type: cell-based
# Summary of the method: (§2)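 L132 cells treated at 3 μM for 12 h, or at various doses for 12 h, or at 3 μM over a time course. Lysates resolved by SDS-PAGE, blotted to nitrocellulose, milk-blocked, primary antibodies 18 h at 4 °C, ECL detection. HSP27, HSP70 and Ser326-phospho-HSF1 bands normalized to loading control; ≥3 independent experiments; celastrol 1 μM positive control.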
# L132 [5] = experiment: Cytotoxicity against human L-132 cells assessed as reduction in cell viability up to 20 uM after 24 hrs by MTT assay; type: cell-based; settings: l132, 24 h
# Summary of the method: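 L132 cells treated 24 h at indicated doses up to 20 μM. MTT (5 mg/mL in PBS) 4 h at 37 °C, formazan dissolved in DMSO, absorbance at 540 nm converted to cell number via calibration curve. Celastrol positive control.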
# MEF [6] = experiment: Cytoprotective activity against IR-induced PARP cleavage in HSF1 deficient MEF at 3 uM pretreated for 1 hr followed by 10 Gy irradiation measured after 48 hrs by immunoblotting analysis; type: functional, cell-based; settings: Mus musculus
# Summary of the method: (§3)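 HSF1+/+ or HSF1−/− MEFs in DMEM with heat-inactivated 10% FBS, nonessential amino acids, glutamine, HEPES, 37 °C, 5% CO2. 1 h pretreatment at 3 μM, then 0.5 μM paclitaxel or 20 μM cisplatin for 24 h, or 10 Gy 137Cs γ-rays (3.81 Gy/min) for 48 h. Cleaved PARP and caspase-3 immunoblotted; bands normalized to loading control, fold-change vs negative control, ≥3 independent experiments.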
# MEF [7] = experiment: Cytoprotective activity against paclitaxel-induced caspase3 cleavage in HSF1 deficient MEF at 3 uM pretreated for 1 hr followed by paclitaxel addition measured after 24 hrs by immunoblotting analysis; type: functional, cell-based; settings: Mus musculus; summary of the method: as §3
# Mus musculus [8] = experiment: Protection against IR-induced lethargy in ICR mouse at 5 to 10 mg/kg, ip administered once before and three times after 7 Gy irradiation measured daily for 30 days; type: functional, organism-based; summary of the method: as §1
# [9] = molecular target: T1, Heat shock factor protein 1 (Homo sapiens); experiment: Activation of HSF1 in human L132 cells assessed as increase in HSP70 protein levels at 3 uM after 6 to 24 hrs by immunoblotting analysis; type: cell-based; summary of the method: as §2
# L132 [10] = experiment: Cytoprotective activity against paclitaxel-induced PARP cleavage in human L-132 cells at 3 uM pretreated for 1 hr followed by paclitaxel addition measured after 24 hrs by immunoblotting analysis; type: functional, cell-based
# Summary of the method: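 Human embryonic lung L132 cells in RPMI with 10% FBS. 1 h pretreatment at 3 μM, then 0.5 μM paclitaxel or 20 μM cisplatin for 24 h, or 10 Gy 137Cs γ-rays (3.81 Gy/min) for 48 h. Cleaved PARP and caspase-3 immunoblotted (ECL); bands normalized to loading control, fold-change vs negative control, ≥3 independent experiments.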
# [11] = molecular target: T1, Heat shock factor protein 1 (Homo sapiens); experiment: Induction of HSF1 phosphorylation at Ser326 residue in human L-132 cells at 3 uM after 12 hrs by immunoblotting analysis; type: cell-based; summary of the method: as §2
# Mus musculus [12] = experiment: Protection against IR-induced irritability in ICR mouse at 5 to 10 mg/kg, ip administered once before and three times after 7 Gy irradiation measured daily for 30 days; type: functional, organism-based; summary of the method: as §1
# [13] = molecular target: T2, Heat shock factor protein 1 (Mus musculus) (UniProt P38532); experiment: Activation of HSF1 in MEF assessed as protection against paclitaxel-induced PARP cleavage at 3 uM pretreated for 1 hr followed by paclitaxel addition measured after 24 hrs by immunoblotting analysis; type: cell-based; summary of the method: as §3
# T2 sequence (whole entry): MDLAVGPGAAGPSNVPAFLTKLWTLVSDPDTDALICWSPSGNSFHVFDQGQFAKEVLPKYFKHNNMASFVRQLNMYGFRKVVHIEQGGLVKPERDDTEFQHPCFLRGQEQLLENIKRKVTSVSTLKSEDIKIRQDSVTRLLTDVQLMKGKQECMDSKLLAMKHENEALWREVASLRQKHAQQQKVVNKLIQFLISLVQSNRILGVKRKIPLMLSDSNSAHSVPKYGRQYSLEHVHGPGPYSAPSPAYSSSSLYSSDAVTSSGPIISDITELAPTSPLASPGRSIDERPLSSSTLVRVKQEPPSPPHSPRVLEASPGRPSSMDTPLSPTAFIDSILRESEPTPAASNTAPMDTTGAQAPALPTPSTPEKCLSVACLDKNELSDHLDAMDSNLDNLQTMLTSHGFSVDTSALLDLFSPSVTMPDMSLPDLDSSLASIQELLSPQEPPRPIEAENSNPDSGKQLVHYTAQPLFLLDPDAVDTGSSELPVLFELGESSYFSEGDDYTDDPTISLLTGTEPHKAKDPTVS
SMILES,Activity (L132 [1]),Activity [2],Activity (Mus musculus [3]),Activity [4],Activity (L132 [5]),Activity (MEF [6]),Activity (MEF [7]),Activity (Mus musculus [8]),Activity [9],Activity (L132 [10]),Activity [11],Activity (Mus musculus [12]),Activity [13]
COc1cc(/C=C/CO)ccc1O [CONIFERYL ALCOHOL],Active,Active,Active,Active,Non-Toxic,inactive,inactive,Active,Active,Active,Active,Active,Active
COc1cc(/C=C/C=O)ccc1O [CONIFERYL ALDEHYDE],Active,Active,Active,Active,Non-Toxic,inactive,inactive,Active,Active,Active,Active,Active,Active
